The source made the active and inactive calls. The rule behind the calls is not given here.
Experiments:
MCF7 [1] = assay: Antiproliferative activity against human MCF7 cells after 72 hrs by crystal violet staining method; assay type: functional, cell-based; conditions: for IC50: MCF7, 72 h
Procedure, shortened: (§1)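 Cells seeded at a known number in 96-well plates and exposed to increasing compound concentrations for 72 h; IC50 taken from the concentration–growth-inhibition data.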

MDA-MB-231 [2] = assay: Antiproliferative activity against human MDA-MB-231 cells after 72 hrs by crystal violet staining method; assay type: functional, cell-based; conditions: for IC50: MDA-MB-231, 72 h; procedure, shortened: as §1
HT-29 [3] = assay: Antiproliferative activity against human HT-29 cells after 72 hrs by crystal violet staining method; assay type: functional, cell-based; conditions: for IC50: HT-29, 72 h; procedure, shortened: as §1
MCF7 [4] = assay: Antiproliferative activity against human MCF7 cells at 20 uM after 72 hrs by crystal violet staining method relative to control; assay type: functional
Procedure, shortened: (§2)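 Single-concentration growth inhibition in MCF-7 and MDA-MB 231 cells at 10 and 20 µM after 72 h, given as corrected treated/control percentage (T/C_corr %).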

MDA-MB-231 [5] = assay: Antiproliferative activity against human MDA-MB-231 cells at 20 uM after 72 hrs by crystal violet staining method relative to control; assay type: functional; procedure, shortened: as §2
MCF7 [6] = assay: Cytostatic activity against human MCF7 cells at 20 uM after 72 hrs by crystal violet staining method relative to control; assay type: functional; procedure, shortened: as §2
MDA-MB-231 [7] = assay: Cytostatic activity against human MDA-MB-231 cells at 20 uM after 72 hrs by crystal violet staining method relative to control; assay type: functional; procedure, shortened: as §2
MCF7 [8] = assay: Ratio of scopoletin IC50 to compound IC50 for human MCF7 cells; assay type: functional
MDA-MB-231 [9] = assay: Ratio of scopoletin IC50 to compound IC50 for human MDA-MB-231 cells; assay type: functional
HT-29 [10] = assay: Ratio of scopoletin IC50 to compound IC50 for human HT-29 cells; assay type: functional
MCF7 [11] = assay: Antiproliferative activity against human MCF7 cells at 1.25 to 20 uM up to 144 hrs by crystal violet staining method; assay type: functional, cell-based
Procedure, shortened: (§3)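 Time course at 1.25, 2.5, 5, 10 and 20 µM, with growth inhibition read as corrected treated/control percentage (T/C_corr %) at several incubation times over about 140 h.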

HT-29 [12] = assay: Antiproliferative activity against human HT-29 cells at 1.25 to 20 uM up to 144 hrs by crystal violet staining method; assay type: functional, cell-based; procedure, shortened: as §3
MDA-MB-231 [13] = assay: Induction of apoptosis in human MDA-MB-231 cells assessed as caspase3 activation at 10 uM after 24 hrs by fluorescence detection assay; assay type: functional, cell-based
U2OS = assay: Induction of apoptosis in human U2OS cells assessed as caspase3 activation at 10 uM after 24 hrs by fluorescence detection assay; assay type: functional, cell-based
MCF7 [14] = assay: Cytocidal activity against human MCF7 cells at 10 uM after 72 hrs by crystal violet staining method; assay type: functional, cell-based; procedure, shortened: as §2
MDA-MB-231 [15] = assay: Cytocidal activity against human MDA-MB-231 cells at 10 uM after 72 hrs by crystal violet staining method; assay type: functional, cell-based; procedure, shortened: as §2
MCF7 [16] = assay: Cytocidal activity against human MCF7 cells at 20 uM after 72 hrs by crystal violet staining method relative to control; assay type: functional; procedure, shortened: as §2
MDA-MB-231 [17] = assay: Cytocidal activity against human MDA-MB-231 cells at 20 uM after 72 hrs by crystal violet staining method relative to control; assay type: functional; procedure, shortened: as §2

Row | SMILES | IC50 (MCF7 [1]) [µM] | IC50 (MDA-MB-231 [2]) [µM] | IC50 (HT-29 [3]) [µM] | T/C (MCF7 [4]) [%] | T/C (MDA-MB-231 [5]) [%] | also measured
1 | COc1cc2ccc(=O)oc2cc1O [SCOPOLETIN] | > 100 | > 100 | > 100 |  |  | 
2 | COc1ccc(NC(=O)COc2cc3oc(=O)c(NC(C)=O)cc3cc2OC)cc1OC | 14.9 | 8.4 | > 20 | <50 | <50 | 
3 | COc1cc2cc(NC(C)=O)c(=O)oc2cc1OCC(=O)Nc1ccc(C(C)(C)C)cc1 | 3.9 | 4.5 | 4.3 |  |  | T/C (MCF7 [6]): 0%; T/C (MDA-MB-231 [7]): 0%; Ratio IC50 (MCF7 [8]): 12; Ratio IC50 (MDA-MB-231 [9]): 12; Ratio IC50 (HT-29 [10]): 12; Activity (MCF7 [11]): Active; Activity (HT-29 [12]): Active; Activity (MDA-MB-231 [13]): inactive; Activity (U2OS): inactive
4 | COc1ccccc1NC(=O)COc1cc2oc(=O)c(NC(C)=O)cc2cc1OC | 17.9 | 14.7 | 19.1 | <50 | <50 | 
5 | COc1cc2ccc(=O)oc2cc1OCC(=O)Nc1ccc(F)c(Cl)c1 | 6.5 | 6.3 | 7.6 | <50 | <50 | Activity (MCF7 [14]): Active; Activity (MDA-MB-231 [15]): Active; Ratio IC50 (MCF7 [8]): 12; Ratio IC50 (MDA-MB-231 [9]): 12; Ratio IC50 (HT-29 [10]): 12
6 | COc1cc2cc(NC(C)=O)c(=O)oc2cc1OCC(=O)Nc1ccc(C)cc1 | 19 | 13.9 | > 20 | <50 | <50 | 
7 | O=c1[nH]cc(F)c(=O)[nH]1 [FLUOROURACIL] | 4.7 |  |  |  |  | 
8 | COc1cc2cc(NC(C)=O)c(=O)oc2cc1OCC(=O)Nc1cccc(C(C)=O)c1 |  |  |  |  |  | Activity (MCF7 [1]): Active; Activity (MDA-MB-231 [2]): Active; Activity (HT-29 [3]): Active
9 | COc1cc2ccc(=O)oc2cc1OCC(=O)Nc1ccc(C(C)(C)C)cc1 | 10.1 | 8.1 | 19.6 |  |  | T/C (MCF7 [16]): <0%; T/C (MDA-MB-231 [17]): <0%
10 | COc1cc2cc(NC(C)=O)c(=O)oc2cc1OCC(=O)Nc1ccc(Cl)cc1 |  |  |  |  |  | Activity (MCF7 [1]): Active; Activity (MDA-MB-231 [2]): Active; Activity (HT-29 [3]): Active
11 | COc1cc2cc(NC(C)=O)c(=O)oc2cc1OCC(=O)Nc1ccc(F)cc1 |  |  |  |  |  | Activity (MCF7 [1]): Active; Activity (MDA-MB-231 [2]): Active; Activity (HT-29 [3]): Active
12 | COc1cc2ccc(=O)oc2cc1OCC(=O)Nc1ccc(Cl)cc1 | 19.5 | 19.3 | 18.1 | <50 | <50 | 

From ChEMBL document CHEMBL2057147, “Synthesis and in vitro antitumor activity of novel scopoletin derivatives” (Bioorg Med Chem Lett, 2012)
